Measured values as given in article PMC5400702 (European journal of nuclear medicine and molecular imaging, 2017).
Where “and” joins values, the source holds several entries; their conditions need not be identical. Equal values may be shown once. Read-outs that look alike come from different tables or passages of the source.

Experiments:
α7 nAChRs [1] = biological target: T1, α7 nAChRs (Macaca mulatta, UniProt Q866A2); format: in vivo; settings: 2TCM, rhesus monkey; for K1: average across all subjects and gray matter regions
T1 sequence (Q866A2 23-502): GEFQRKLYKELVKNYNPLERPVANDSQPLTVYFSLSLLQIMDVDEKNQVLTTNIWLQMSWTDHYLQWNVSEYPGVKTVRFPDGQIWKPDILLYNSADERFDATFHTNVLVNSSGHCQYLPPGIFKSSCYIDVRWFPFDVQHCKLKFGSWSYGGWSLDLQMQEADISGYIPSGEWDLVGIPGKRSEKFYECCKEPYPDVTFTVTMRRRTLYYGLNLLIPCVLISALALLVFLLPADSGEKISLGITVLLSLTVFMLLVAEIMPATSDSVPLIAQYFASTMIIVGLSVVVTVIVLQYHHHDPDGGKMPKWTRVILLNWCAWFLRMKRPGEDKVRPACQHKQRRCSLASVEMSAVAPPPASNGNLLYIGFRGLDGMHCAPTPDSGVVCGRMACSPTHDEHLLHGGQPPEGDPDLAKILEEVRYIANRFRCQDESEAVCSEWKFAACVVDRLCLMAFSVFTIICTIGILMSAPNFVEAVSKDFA

[2] = format: in vivo, Macaca mulatta; settings: arterial plasma, 120 min post-injection, averaged across subjects, rhesus monkey
Plasma free fraction [3] = format: in vitro ADME, Macaca mulatta; settings: rhesus monkey plasma, ultrafiltration
Summary of the method: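 Plasma from arterial samples of anesthetized rhesus monkeys during radiotracer PET scans was tested. Free fraction was measured by ultrafiltration in triplicate for each scan.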

α7 nAChRs [4] = biological target: T2, α7 nAChRs (Homo sapiens, UniProt P36544); experiment: [18F]ASEM PET imaging in human brain, kinetic modeling and test-retest; format: in vivo; settings: for K1 / VT / VT/fp: humans n=6; for VT TRV / VT/fp TRV: humans n=4
T2 sequence (P36544 23-502): as the sequence (Q866A2 23-502) above, with S171N, K186R, M373V, A376V counted along it

[5] = Parent [18F]ASEM in human arterial plasma; format: in vivo; settings: for parent [18F]ASEM fraction of radioactivity in plasma: human arterial plasma
Summary of the method: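 Six healthy volunteers (5 M, 1 F; 26–51 y) received 317±87 MBq radiotracer as a 1-min slow bolus into a forearm vein. Manual radial-artery samples were taken over 180 min post-injection. Plasma was analysed by HPLC for parent fraction, giving the metabolite-corrected arterial input function, expressed as SUV.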

Plasma free fraction [6] = format: in vitro ADME, human
α7 nAChRs [7] = biological target: T2, α7 nAChRs; settings: two subjects, initial [18F]ASEM human study ref 11; cited from earlier work
α7 nAChRs [8] = biological target: T1, α7 nAChRs; experiment: [18F]ASEM PET blocking scans with nicotine, varenicline and cold ASEM; settings: for receptor occupancy: Lassen plot
α7 nAChRs [9] = settings: full agonist ref 16, 17; cited from earlier work
[10] = 0.33 mg/kg varenicline, one value per animal (two animals)
[11] = 0.24 mg/kg nicotine, averaged across regions, one value per animal (two animals)

## O=S1(=O)c2ccc([18F])cc2-c2ccc(N3CCN4CCC3CC4)cc21 [[^18F]DBT-10]
α7 nAChRs [1]
  K1: 0.66±0.11 mL/cm^3·min^−1
  k2: 0.024 ± 0.010 min⁻¹
[2]
  parent fraction of total plasma radioactivity: 30%
Plasma free fraction [3]
  free fraction (fP) in plasma: 18.3±3.9%

## O=S1(=O)c2cc(N3CCN4CCC3CC4)ccc2-c2cccc([18F])c21 [[^18F]ASEM]
α7 nAChRs [1]
  K1: 0.59±0.14 mL/cm^3·min^−1
  k2: 0.022 ± 0.010 min⁻¹
[2]
  parent fraction of total plasma radioactivity: 16%
Plasma free fraction [3]
  free fraction (fP) in plasma: 14.9±1.1%
α7 nAChRs [4]; 1TCM, Caudate
  K1: 0.33±0.03 mL/cm^3 per min
  VT: 22.4±3.9 mL/cm^3
α7 nAChRs [4]; 1TCM, Cerebellum
  K1: 0.36±0.08 mL/cm^3 per min
  VT: 20.0±3.2 mL/cm^3
α7 nAChRs [4]; 1TCM, Frontal Cortex
  K1: 0.35±0.07 mL/cm^3 per min
  VT: 24.7±3.0 mL/cm^3
α7 nAChRs [4]; 1TCM, Hippocampus
  K1: 0.26±0.04 mL/cm^3 per min
  VT: 21.7±2.3 mL/cm^3
α7 nAChRs [4]; 1TCM, Occipital Cortex
  K1: 0.37±0.06 mL/cm^3 per min
  VT: 25.6±3.1 mL/cm^3
α7 nAChRs [4]; 1TCM, Putamen
  K1: 0.39±0.10 mL/cm^3 per min
  VT: 25.8±3.6 mL/cm^3
α7 nAChRs [4]; 1TCM, Temporal Cortex
  VT: 26.1±3.7 mL/cm^3
α7 nAChRs [4]; 1TCM, Thalamus
  K1: 0.38±0.08 mL/cm^3 per min
  VT: 26.6±3.3 mL/cm^3
α7 nAChRs [4]; 60 min of data vs 180 min, humans
  underestimation of VT with truncated data: 7.4±5.1%
α7 nAChRs [4]; 90 min of data vs 180 min, humans
  underestimation of VT with truncated data: 5.5±3.8%
α7 nAChRs [4]; 120 min of data vs 180 min, humans
  underestimation of VT with truncated data: 4.2±2.6%
α7 nAChRs [4]; MA1, 120 min of data, four human subjects, all regions
  test-retest variability of VT: 11.7±9.8%
α7 nAChRs [4]; MA1, Caudate
  VT TRV: 12.5±8.1%
  VT/fp TRV: 6.8±7.4%
  VT: 21.6±2.6 mL/cm^3
  VT/fp: 288±72 mL/cm^3
α7 nAChRs [4]; MA1, Cerebellum
  VT TRV: 13.4±7.6%
  VT/fp TRV: 7.8±6.2%
  VT: 19.6±2.5 mL/cm^3
  VT/fp: 259±57 mL/cm^3
α7 nAChRs [4]; MA1, Frontal Cortex
  VT TRV: 11.0±11.4%
  VT/fp TRV: 10.2±7.7%
  VT: 24.6±2.7 mL/cm^3
  VT/fp: 326±66 mL/cm^3
α7 nAChRs [4]; MA1, Hippocampus
  VT TRV: 10.9±8.4%
  VT/fp TRV: 8.0±7.8%
  VT: 21.7±2.1 mL/cm^3
  VT/fp: 287±58 mL/cm^3
α7 nAChRs [4]; MA1, Occipital Cortex
  VT TRV: 10.5±10.5%
  VT/fp TRV: 9.9±8.4%
  VT: 25.7±2.7 mL/cm^3
  VT/fp: 339±70 mL/cm^3
α7 nAChRs [4]; MA1, Putamen
  VT TRV: 12.0±8.1%
  VT/fp TRV: 7.8±7.5%
  VT: 25.4±3.0 mL/cm^3
  VT/fp: 335±66 mL/cm^3
α7 nAChRs [4]; MA1, Temporal Cortex
  VT TRV: 11.8±10.1%
  VT/fp TRV: 9.1±7.8%
  VT: 25.8±3.2 mL/cm^3
  VT/fp: 342±75 mL/cm^3
α7 nAChRs [4]; MA1, Thalamus
  VT TRV: 11.0±6.4%
  VT/fp TRV: 6.9±7.8%
  VT: 25.9±2.9 mL/cm^3
  VT/fp: 343±75 mL/cm^3
α7 nAChRs [4]; MA1, four human subjects, all regions
  test-retest variation of VT/fP: 9.3±7.3%
α7 nAChRs [4]; human brain
  peak SUV in brain: 3.0–4.5 SUV
α7 nAChRs [4]; human brain, post-injection
  time of peak radioactivity concentration in brain: 20 to 30 min
α7 nAChRs [4]; humans, administered mass 132±185 ng
  pharmacological effects following administration: No detectable pharmacological effects
α7 nAChRs [4]; humans, compared with ref 11
  VT higher than previously reported values: roughly 15%
[5]; 60 min after injection
  parent [18F]ASEM fraction of radioactivity in plasma: 27.5±7.9%
[5]; 180 min post-injection
  parent [18F]ASEM fraction of radioactivity in plasma: 8.8±1.6%
[5]; humans
  time of peak of parent [18F]ASEM curve in arterial plasma: 1.25 min
[5]; humans, 180 min post-injection
  SUV of parent [18F]ASEM curve in arterial plasma at end of scans: 0.47±0.08 SUV
[5]; humans, at 1.25 min
  peak SUV of parent [18F]ASEM curve in arterial plasma: 4.4±1.2 SUV
Plasma free fraction [6]; four human subjects
  test-retest variation of plasma free fraction (fP): −5.3±18.0%
Plasma free fraction [6]; human plasma
  fP: 7.7±1.3%
α7 nAChRs [7]
  test-retest variability of VT: 10.8±5.1%
α7 nAChRs [8]; estimated from Lassen plots, one value per animal (two animals)
  VND: 25.3 mL/cm^3 and 16.0 mL/cm^3

## c1cnc2cc3c(cc2n1)[C@@H]1CNC[C@H]3C1 [varenicline]
α7 nAChRs [9]
  Ki: 322 nM
α7 nAChRs [8]; [10]
  change of [18F]ASEM VT: −2.6±6.2% and 5.2±16.9%
  change of [18F]ASEM VT/fP: −1.6±5.5% and −5.4±15.2%

## O=S1(=O)c2cc(N3CCN4CCC3CC4)ccc2-c2cccc(F)c21 [ASEM]
α7 nAChRs [8]; 0.67 mg/kg cold ASEM, one animal
  receptor occupancy: 18.8% and 19%
α7 nAChRs [8]; 1.24 mg/kg cold ASEM, two animals
  receptor occupancy: 36.7% and 40.2% and 37–40%

## CN1CCC[C@H]1c1cccnc1 [nicotine]
α7 nAChRs [8]; [11]
  change of [18F]ASEM VT: −0.1±6.7% and 5.3±9.1%
  change of [18F]ASEM VT/fP: −7.2±6.2% and −3.0±8.4%
